Laboratory results: ChEMBL document CHEMBL5647686, “B cell receptor-induced phosphorylation of Pyk2 and focal adhesion kinase involves integrins and the Rap GTPases and is required for B cell spreading” (J Biol Chem, 2009)
Active and inactive are the calls of the source. No cut-off for these calls is given here.

Assays:
A20 [1] = assay: Inhibition of anti-Ig-induced SRC dependent overall protein tyrosine phosphorylation in mouse A20 cells under suspension conditions at 0.15 to 5 uM incubated for 45 mins before being stimulated with anti-IgG for 20 mins by immunoblotting; format: cell-based; conditions: dose 0.15-5 µM, time 65.0 min
Outline: (§1)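 A20 cells held in suspension in modified HEPES-buffered saline were treated with inhibitor at graded concentrations or DMSO for 45 min, then stimulated with 20 μg/ml anti-IgG for 20 min. Unstimulated controls were kept 45 min plus 20 min without stimulus. Cold lysis buffer was added, and lysates cleared. Pyk2 immunoprecipitates were blotted with 4G10 anti-Tyr(P) and reprobed for Pyk2. Whole lysates were blotted with 4G10 for total phosphotyrosine and for phospho-Erk.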

A20 [2] = assay: Inhibition of anti-Ig-induced tyrosine phosphorylation of FAK in mouse A20 cells plated on collagen/fibronectin ECM conditions at 0.15 to 5 uM incubated for 45 mins before being stimulated with anti-IgG for 20 mins by immunoblotting; format: cell-based; conditions: dose 0.15-5 µM, time 65.0 min
[3] = target: Protein-tyrosine kinase 2-beta (Mus musculus) (UniProt Q9QVP9); assay: Inhibition of anti-Ig-induced tyrosine phosphorylation of Pyk2 in mouse A20 cells at 0.15 to 5 uM incubated for 45 mins before being stimulated with anti-IgG for 20 mins by immunoblotting; format: cell-based; conditions: dose 0.15-5 µM, time 65.0 min; outline: as §1
Protein-tyrosine kinase 2-beta (Mus musculus), sequence (Q9QVP9 whole entry, looked up): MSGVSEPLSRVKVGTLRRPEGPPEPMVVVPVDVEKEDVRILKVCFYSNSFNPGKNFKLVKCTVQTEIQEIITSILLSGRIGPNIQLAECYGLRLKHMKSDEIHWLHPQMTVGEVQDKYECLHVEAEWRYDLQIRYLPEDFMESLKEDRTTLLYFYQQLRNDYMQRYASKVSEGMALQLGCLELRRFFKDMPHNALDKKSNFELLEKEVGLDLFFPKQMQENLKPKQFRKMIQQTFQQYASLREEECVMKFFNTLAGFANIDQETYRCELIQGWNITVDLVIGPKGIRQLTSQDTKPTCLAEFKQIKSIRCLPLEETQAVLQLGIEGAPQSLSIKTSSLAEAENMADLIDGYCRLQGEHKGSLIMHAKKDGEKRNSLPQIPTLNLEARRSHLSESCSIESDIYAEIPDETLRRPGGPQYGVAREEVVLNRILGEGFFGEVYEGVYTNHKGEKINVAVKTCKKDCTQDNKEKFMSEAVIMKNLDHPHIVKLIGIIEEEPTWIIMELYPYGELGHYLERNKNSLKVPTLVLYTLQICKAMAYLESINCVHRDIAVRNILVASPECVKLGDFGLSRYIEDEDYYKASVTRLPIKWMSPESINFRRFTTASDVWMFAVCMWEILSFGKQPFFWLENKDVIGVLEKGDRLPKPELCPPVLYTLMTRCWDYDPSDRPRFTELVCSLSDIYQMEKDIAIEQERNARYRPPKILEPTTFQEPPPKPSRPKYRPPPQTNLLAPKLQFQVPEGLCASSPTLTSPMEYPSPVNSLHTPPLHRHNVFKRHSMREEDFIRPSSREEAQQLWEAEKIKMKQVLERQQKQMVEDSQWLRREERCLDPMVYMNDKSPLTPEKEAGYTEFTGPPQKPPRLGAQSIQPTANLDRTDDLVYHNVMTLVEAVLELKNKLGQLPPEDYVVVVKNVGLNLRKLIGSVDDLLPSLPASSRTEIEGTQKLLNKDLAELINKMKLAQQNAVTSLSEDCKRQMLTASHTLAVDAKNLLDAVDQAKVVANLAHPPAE

[4] = Toxicity in mouse A20 cells by 7-amino-actinomycin D staining; format: cell-based
A20 [5] = assay: Inhibition of LFA-1 Ab-induced B-cell spreading in mouse A20 cells plated on anti-LFA-1 Ab coated plates at 2.5 uM for 1 to 3 hrs by immunofluorescence assay; format: functional, cell-based; conditions: time 1-3 hrs
Outline: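 A20 B lymphoma cells pretreated 45 min with DMSO or 2.5 μm inhibitor, then added to wells coated overnight at 4 °C with 2.63 μg/cm² rat anti-mouse LFA-1 mAb and blocked with 2% BSA/PBS. Incubated at 37 °C in RPMI 1640 with 2% FCS for 1 or 3 h. Cells scored as spread when phase dark, elongated or irregular with membrane processes. Percentage of adherent cells spread; mean ± S.E., >150 cells per experiment, three experiments; one-tailed paired t test vs DMSO.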

[6] = target: Tyrosine-protein kinase SYK (Mus musculus) (UniProt P48025); assay: Inhibition of anti-Ig-induced SYK dependent overall protein tyrosine phosphorylation in mouse A20 cells under suspension conditions at 0.15 to 5 uM incubated for 45 mins before being stimulated with anti-IgG for 20 mins by immunoblotting; format: cell-based; conditions: dose 0.15-5 µM, time 65.0 min; outline: as §1
Tyrosine-protein kinase SYK (Mus musculus), sequence (P48025 whole entry, looked up): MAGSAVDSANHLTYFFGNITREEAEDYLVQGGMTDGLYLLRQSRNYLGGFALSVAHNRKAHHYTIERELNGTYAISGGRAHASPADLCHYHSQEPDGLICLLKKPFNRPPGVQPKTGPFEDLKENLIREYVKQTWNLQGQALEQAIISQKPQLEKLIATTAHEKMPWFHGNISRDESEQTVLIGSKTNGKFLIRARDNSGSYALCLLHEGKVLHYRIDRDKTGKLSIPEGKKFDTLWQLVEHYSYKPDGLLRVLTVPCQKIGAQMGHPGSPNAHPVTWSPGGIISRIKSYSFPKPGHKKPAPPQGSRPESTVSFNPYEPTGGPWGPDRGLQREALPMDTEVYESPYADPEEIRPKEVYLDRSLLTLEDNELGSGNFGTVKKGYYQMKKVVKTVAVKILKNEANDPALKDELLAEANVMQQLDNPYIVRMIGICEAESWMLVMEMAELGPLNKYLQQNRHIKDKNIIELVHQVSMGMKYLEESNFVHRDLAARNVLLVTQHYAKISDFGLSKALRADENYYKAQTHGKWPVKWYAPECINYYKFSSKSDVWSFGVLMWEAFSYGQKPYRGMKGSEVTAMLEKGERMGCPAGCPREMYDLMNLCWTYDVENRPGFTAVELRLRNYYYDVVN

[7] = target: Protein-tyrosine kinase 2-beta (Mus musculus) (UniProt Q9QVP9); assay: Inhibition of anti-Ig-induced tyrosine phosphorylation of Pyk2 in mouse A20 cells plated on collagen/fibronectin ECM at 0.15 to 5 uM incubated for 45 mins before being stimulated with anti-IgG for 20 mins by immunoblotting; format: cell-based; conditions: dose 0.15-5 µM, time 65.0 min
A20 [8] = assay: Inhibition of anti-Ig-induced tyrosine phosphorylation of ERK in mouse A20 cells under suspension conditions at 0.15 to 5 uM incubated for 45 mins before being stimulated with anti-IgG for 20 mins by immunoblotting; format: cell-based; conditions: dose 0.15-5 µM, time 65.0 min; outline: as §1
A20 [9] = assay: Inhibition of anti-IgG-induced B-cell spreading in mouse A20 cells plated on fibronectin assessed as reduction in number of A20 cells that developed an elongated and spread morphology at 2.5 uM for 1 to 4 hrs by immunofluorescence assay; format: functional, cell-based; conditions: time 1-4 hrs
Outline: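 A20 cells pretreated 45 min with DMSO or 2.5 μm inhibitor in RPMI 1640 with 2% FCS, plated at 37 °C on wells coated with 2.63 μg/cm² fibronectin (BSA-blocked), and stimulated with 10 μg/ml soluble anti-IgG for 1, 2 or 4 h. Phase-dark cells with elongated or irregular shape counted as spread. Percentage of adherent cells; >150 cells counted per experiment, three experiments; one-tailed paired t test.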

[10] = target: Protein-tyrosine kinase 2-beta (Mus musculus) (UniProt Q9QVP9); assay: Inhibition of […] tyrosine phosphorylation of Pyk2 in mouse A20 cells induced by clustering LFA-1 with plate-bound Abs at 2.5 to 5 uM incubated for 45 mins before being stimulated with anti-LFA-1 Abs for 30 mins by immunoblotting; format: cell-based; conditions: dose 2.5-5 µM, time 75.0 min
Outline: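 A20 cells pretreated 45 min with inhibitor or DMSO were added for 30 min to wells coated with 2.63 μg/cm² anti-LFA-1 Abs. Lysates were cleared, and Pyk2 or FAK immunoprecipitates were blotted with 4G10 anti-Tyr(P).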

- inhibition [3]: Active
- inhibition [6]: inactive
- inhibition [7]: Active
- inhibition [10]: Active
SMILES: CN(c1ccccc1CNc1nc(Nc2ccc3c(c2)CC(=O)N3)ncc1C(F)(F)F)S(C)(=O)=O
- inhibition (A20 [1]): inactive
- inhibition (A20 [2]): Active
- Activity [4]: Non-Toxic
- inhibition (A20 [5]): Active
- inhibition (A20 [8]): inactive
- inhibition (A20 [9]): Active
